Measured values collected from several papers.
Lines come from different studies, so protocols differ.
Target: Serine/threonine-protein kinase STK11 (STK11, Homo sapiens, UniProt Q15831)
One construct used (Q15831 1-433): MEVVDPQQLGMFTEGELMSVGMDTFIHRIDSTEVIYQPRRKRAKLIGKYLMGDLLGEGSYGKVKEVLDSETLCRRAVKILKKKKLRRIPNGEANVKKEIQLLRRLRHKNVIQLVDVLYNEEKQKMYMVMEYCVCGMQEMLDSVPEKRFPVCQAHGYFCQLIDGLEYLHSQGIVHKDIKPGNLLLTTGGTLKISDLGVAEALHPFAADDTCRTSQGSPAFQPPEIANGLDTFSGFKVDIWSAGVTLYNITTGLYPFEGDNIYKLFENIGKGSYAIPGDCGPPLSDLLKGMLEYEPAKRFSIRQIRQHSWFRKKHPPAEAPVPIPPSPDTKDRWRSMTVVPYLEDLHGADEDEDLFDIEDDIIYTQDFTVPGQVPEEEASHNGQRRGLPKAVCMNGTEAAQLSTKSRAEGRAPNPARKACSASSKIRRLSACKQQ

COc1ccc2oc(-c3ccc4nc(N)oc4c3)c/c(=N\c3ccccc3NC(=O)CCN)c2c1
remaining binding (binding; 1 µM): 99%

CC(C)S(=O)(=O)c1ccc2nccc(Nc3ccc4sc(C5CCCC5)nc4c3)c2c1
activity vs control (enzyme activity, inhibitor; 1 µM): 109%

C[C@H]1CC[C@H](n2c3cnccc3c3cnc(Nc4ccc5c(n4)CCN(C(=O)CO)C5)nc32)CC1
remaining binding (binding, competition with immobilised ligand; 1 µM): 71%

C#Cc1cnc(Nc2ccnc(CO)c2)nc1Nc1ccccc1S(C)(=O)=NC#N (stereo not drawn)
remaining signal (cell-free assay; 1 µM): 45%

C=CC(=O)N1CCC([C@@H]2CCNc3c(C(N)=O)c(-c4ccc(Oc5ccccc5)cc4)nn32)CC1
inhibition (enzyme activity, inhibitor; 1 µM): 10%

N#Cc1ccc(NC(=O)Nc2ccccc2)cc1
remaining binding (cell-free assay, competition with immobilised ligand; 25 µM): 85%

COc1ccc2[nH]c3c4[nH]c5ccc(OC)cc5c4c4c(c3c2c1)C(=O)NC4=O
remaining binding (binding, competition with immobilised ligand; 1 µM): 99%

CO[C@@H]1[C@H](N(C)C(=O)c2ccccc2)C[C@H]2O[C@]1(C)n1c3ccccc3c3c4c(c5c6ccccc6n2c5c31)C(=O)NC4
inhibition (enzyme activity, inhibitor; 1 µM): 94%

CCCCC(=O)Nc1ccc(-c2ccc3ncn(CCC)c(=O)c3c2)cn1
remaining binding (binding, competition with immobilised ligand; 0.5 µM): 84%
